Measurements taken from ChEMBL document CHEMBL1141720, “A study of the structure-activity relationship of GABA(A)-benzodiazepine receptor bivalent ligands by conformational analysis with low temperature NMR and X-ray analysis” (Bioorg Med Chem, 2008).

How the values were obtained:
Assay type in all cases: cell-based
[1] = target: GABA A receptor alpha-4/beta-3/gamma-2 (Homo sapiens, UniProt P18507+P28472+P48169); experiment: Displacement of [3H]flunitrazepam from human recombinant GABAA alpha-4-beta-3-gamma-2 receptor expressed in HEK293 cells
How it was run: (§1)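 Membranes from the receptor-expressing cells were harvested in hypotonic 50 mM Tris-acetate, pH 7.4 at 4°C. They were incubated with [3H]flunitrazepam in 0.5 mL for 1 h at 4°C. Nonspecific binding was taken with 100 μM diazepam. Reactions were filtered onto 0.3% polyethyleneimine-treated GF/C filters, washed three times with ice-cold buffer, and counted by liquid scintillation. Protein was measured by Bio-Rad assay against a BSA standard.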

[2] = target: T1, Gamma-aminobutyric acid receptor subunit alpha-3 (Homo sapiens, UniProt P18507+P28472+P34903); experiment: Displacement of [3H]flunitrazepam from human recombinant GABAA alpha-3-beta-3-gamma-2 receptor expressed in HEK293 cells; how it was run: as §1
T1 sequence (P34903 whole entry): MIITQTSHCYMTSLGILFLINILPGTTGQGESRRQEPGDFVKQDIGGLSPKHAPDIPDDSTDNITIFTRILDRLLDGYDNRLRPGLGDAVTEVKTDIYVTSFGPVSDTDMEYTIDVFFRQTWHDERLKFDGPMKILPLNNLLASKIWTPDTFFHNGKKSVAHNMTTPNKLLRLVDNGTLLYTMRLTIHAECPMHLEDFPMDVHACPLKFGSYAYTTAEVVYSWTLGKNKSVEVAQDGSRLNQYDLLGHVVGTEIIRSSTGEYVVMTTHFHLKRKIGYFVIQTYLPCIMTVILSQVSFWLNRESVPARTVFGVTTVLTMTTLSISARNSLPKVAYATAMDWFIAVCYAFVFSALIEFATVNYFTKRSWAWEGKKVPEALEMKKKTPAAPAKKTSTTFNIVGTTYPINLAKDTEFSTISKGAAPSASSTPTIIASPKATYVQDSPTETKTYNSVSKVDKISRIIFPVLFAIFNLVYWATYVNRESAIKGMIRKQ

[3] = target: T2, GABA-A receptor; alpha-2/beta-3/gamma-2 (Homo sapiens, UniProt P18507+P28472+P47869); experiment: Displacement of [3H]flunitrazepam from human recombinant GABAA alpha-2-beta-3-gamma-2 receptor expressed in HEK293 cells; how it was run: as §1
T2 sequence (P18507 whole entry): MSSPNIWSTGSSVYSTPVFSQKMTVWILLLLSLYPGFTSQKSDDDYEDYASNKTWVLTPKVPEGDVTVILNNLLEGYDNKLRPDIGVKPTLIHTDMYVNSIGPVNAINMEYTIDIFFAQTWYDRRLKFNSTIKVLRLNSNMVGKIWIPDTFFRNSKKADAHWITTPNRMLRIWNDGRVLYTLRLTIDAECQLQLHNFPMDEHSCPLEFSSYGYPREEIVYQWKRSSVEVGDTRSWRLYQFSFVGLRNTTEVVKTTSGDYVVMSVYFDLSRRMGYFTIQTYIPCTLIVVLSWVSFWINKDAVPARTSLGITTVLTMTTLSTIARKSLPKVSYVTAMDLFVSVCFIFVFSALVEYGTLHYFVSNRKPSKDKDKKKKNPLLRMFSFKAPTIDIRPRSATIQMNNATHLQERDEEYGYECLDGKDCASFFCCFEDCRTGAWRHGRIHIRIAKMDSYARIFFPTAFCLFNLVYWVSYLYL
T2 sequence (P28472 whole entry): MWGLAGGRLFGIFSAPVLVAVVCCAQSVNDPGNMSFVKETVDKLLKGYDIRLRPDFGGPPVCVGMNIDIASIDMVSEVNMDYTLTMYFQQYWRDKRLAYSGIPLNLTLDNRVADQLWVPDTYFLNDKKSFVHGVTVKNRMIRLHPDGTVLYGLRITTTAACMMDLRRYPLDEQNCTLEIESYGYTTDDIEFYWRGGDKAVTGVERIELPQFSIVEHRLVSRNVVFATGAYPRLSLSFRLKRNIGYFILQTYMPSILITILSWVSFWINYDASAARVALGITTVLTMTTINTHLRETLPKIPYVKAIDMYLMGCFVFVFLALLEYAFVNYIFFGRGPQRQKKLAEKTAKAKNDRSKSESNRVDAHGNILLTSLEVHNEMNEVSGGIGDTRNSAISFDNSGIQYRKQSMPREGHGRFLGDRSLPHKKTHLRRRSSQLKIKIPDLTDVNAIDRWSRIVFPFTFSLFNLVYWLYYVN
T2 sequence (P47869 whole entry): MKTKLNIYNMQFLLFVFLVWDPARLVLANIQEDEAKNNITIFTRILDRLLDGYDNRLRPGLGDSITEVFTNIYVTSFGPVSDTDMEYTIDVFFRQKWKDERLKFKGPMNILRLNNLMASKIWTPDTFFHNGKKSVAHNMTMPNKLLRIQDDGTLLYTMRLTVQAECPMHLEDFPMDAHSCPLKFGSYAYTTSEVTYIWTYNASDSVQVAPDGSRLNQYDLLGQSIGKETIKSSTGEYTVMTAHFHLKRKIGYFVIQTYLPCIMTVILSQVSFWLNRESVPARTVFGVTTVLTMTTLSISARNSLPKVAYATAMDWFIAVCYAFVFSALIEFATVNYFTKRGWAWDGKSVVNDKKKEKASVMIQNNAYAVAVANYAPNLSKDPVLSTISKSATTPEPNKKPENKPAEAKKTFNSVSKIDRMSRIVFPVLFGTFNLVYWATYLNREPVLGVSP

[4] = target: GABA-A receptor; alpha-6/beta-3/gamma-2 (Homo sapiens, UniProt P18507+P28472+Q16445); experiment: Displacement of [3H]flunitrazepam from human recombinant GABAA alpha-6-beta-3-gamma-2 receptor expressed in HEK293 cells; how it was run: as §1
[5] = target: T3, GABA-A receptor; alpha-1/beta-3/gamma-2 (Homo sapiens, UniProt P14867+P18507+P28472); experiment: Displacement of [3H]flunitrazepam from human recombinant GABAA alpha-1-beta-3-gamma-2 receptor expressed in HEK293 cells; how it was run: as §1
T3 sequence (P14867 whole entry): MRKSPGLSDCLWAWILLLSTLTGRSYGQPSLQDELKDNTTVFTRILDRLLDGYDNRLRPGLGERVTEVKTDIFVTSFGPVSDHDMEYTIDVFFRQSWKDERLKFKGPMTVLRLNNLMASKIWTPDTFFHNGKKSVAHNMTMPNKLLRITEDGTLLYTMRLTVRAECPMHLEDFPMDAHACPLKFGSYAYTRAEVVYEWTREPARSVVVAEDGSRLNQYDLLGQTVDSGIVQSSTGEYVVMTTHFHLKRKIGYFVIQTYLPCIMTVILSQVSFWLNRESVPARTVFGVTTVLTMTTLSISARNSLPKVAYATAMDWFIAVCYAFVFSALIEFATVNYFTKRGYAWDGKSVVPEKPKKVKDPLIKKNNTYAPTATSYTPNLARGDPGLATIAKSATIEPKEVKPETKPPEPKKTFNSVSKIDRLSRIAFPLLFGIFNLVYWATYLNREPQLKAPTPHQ
T3 sequence (P18507 whole entry): T2 sequence (P18507 whole entry)
T3 sequence (P28472 whole entry): T2 sequence (P28472 whole entry)

[6] = target: T4, GABA-A receptor; alpha-5/beta-3/gamma-2 (Homo sapiens, UniProt P18507+P28472+P31644); experiment: Displacement of [3H]flunitrazepam from human recombinant GABAA alpha-5-beta-3-gamma-2 receptor expressed in HEK293 cells; how it was run: as §1
T4 sequence (P18507 whole entry): T2 sequence (P18507 whole entry)
T4 sequence (P28472 whole entry): T2 sequence (P28472 whole entry)
T4 sequence (P31644 whole entry): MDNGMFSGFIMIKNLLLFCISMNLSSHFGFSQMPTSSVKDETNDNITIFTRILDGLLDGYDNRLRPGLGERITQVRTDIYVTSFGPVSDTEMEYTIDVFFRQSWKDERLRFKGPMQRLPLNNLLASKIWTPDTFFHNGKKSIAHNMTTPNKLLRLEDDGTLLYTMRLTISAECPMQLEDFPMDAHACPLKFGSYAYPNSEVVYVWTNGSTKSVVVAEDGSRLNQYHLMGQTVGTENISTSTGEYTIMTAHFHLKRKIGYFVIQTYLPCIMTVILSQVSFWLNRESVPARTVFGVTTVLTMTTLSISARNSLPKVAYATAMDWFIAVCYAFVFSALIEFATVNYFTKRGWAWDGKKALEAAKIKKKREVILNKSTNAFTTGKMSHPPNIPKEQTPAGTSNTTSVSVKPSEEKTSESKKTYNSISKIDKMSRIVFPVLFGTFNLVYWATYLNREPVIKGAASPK

Sequence of GABA-A receptor; alpha-6/beta-3/gamma-2 (Q16445 whole entry, one chain of several): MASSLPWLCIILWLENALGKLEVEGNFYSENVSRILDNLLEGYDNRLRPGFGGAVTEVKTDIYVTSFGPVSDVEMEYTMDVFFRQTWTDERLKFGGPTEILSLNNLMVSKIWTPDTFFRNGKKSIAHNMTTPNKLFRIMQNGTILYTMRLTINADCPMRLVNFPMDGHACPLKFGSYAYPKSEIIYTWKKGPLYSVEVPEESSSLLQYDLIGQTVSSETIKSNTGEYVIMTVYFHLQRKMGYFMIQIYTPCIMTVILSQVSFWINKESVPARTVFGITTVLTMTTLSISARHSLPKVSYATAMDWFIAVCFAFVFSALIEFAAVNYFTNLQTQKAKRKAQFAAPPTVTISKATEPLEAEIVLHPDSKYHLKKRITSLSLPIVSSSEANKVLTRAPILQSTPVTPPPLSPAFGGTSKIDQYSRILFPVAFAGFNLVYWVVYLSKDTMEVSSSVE
Sequence of GABA A receptor alpha-4/beta-3/gamma-2 (P48169 whole entry, one chain of several): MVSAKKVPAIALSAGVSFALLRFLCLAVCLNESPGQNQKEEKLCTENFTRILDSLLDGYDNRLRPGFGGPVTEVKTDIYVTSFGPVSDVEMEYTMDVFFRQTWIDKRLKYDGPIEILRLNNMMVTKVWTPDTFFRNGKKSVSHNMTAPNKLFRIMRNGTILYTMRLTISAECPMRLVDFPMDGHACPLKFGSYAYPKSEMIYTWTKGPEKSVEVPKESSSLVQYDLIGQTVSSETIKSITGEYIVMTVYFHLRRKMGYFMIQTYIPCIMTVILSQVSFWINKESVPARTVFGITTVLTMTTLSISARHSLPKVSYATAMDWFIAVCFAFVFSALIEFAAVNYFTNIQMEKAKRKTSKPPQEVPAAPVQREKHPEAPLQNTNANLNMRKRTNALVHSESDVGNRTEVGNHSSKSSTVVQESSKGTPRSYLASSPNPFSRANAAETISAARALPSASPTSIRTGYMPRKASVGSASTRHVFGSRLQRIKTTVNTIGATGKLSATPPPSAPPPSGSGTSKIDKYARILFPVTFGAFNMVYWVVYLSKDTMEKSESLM

Row | Structure (SMILES) | Ki [1] [µM] | Ki [2] [µM] | Ki [3] [µM] | Ki [4] [µM] | Ki [5] [µM] | Ki [6] [µM]
1 | C#Cc1ccc2c(c1)C(=O)N(C)Cc1c(C(=O)OCC)ncn1-2 | 0.0053 | – | – | – | – | –
2 | CCc1ccc2c(c1)C(=O)N(C)Cc1c(C(=O)OCCCOC(=O)c3ncn4c3CN(C)C(=O)c3cc(CC)ccc3-4)ncn1-2 | – | 8.55 | 4.7 | 5 | 1.85 | 0.101
3 | C#Cc1ccc2c(c1)C(=O)N(C)Cc1c(C(=O)OCCCCCOC(=O)c3ncn4c3CN(C)C(=O)c3cc(C#C)ccc3-4)ncn1-2 | – | 2.67 | 0.661 | 0.0542 | 0.231 | 0.0054
4 | C#Cc1ccc2c(c1)C(c1ccccc1)=NCc1c(C(=O)OCCOCCOC(=O)c3ncn4c3CN=C(c3ccccc3)c3cc(C#C)ccc3-4)ncn1-2 | – | – | 5 | 5 | 0.46 | 5
5 | C#Cc1ccc2c(c1)C(=O)N(C)Cc1c(C(=O)OCOCOC(=O)c3ncn4c3CN(C)C(=O)c3cc(C#C)ccc3-4)ncn1-2 | – | 1.86 | 2.69 | – | 3.8 | 0.0761
6 | C#Cc1ccc2c(c1)C(c1ccccc1)=NCc1c(C(=O)OCCCOC(=O)c3ncn4c3CN=C(c3ccccc3)c3cc(C#C)ccc3-4)ncn1-2 | > 5 | 0.272 | 0.0074 | > 5 | 0.236 | 0.194
